The text below walks through data of ChEMBL document CHEMBL1142010, “Synthesis and in vitro antitrypanosomal activity of novel Nifurtimox analogues” (2005).

SMILES strings stand for the structures.

What all share (format): functional
The test system of test [1] is Trypanosoma cruzi. Put plainly: Percent of growth inhibition of Trypanosoma cruzi (Y strain) epimastigote forms at compound concentration of 10 mg/mL after incubation for 72 hr. Also on record: inhibition: dose or concentration left out as unconfirmed.
Test [2] deals with Trypanosoma cruzi. The test is described as follows: Percent of growth inhibition of Trypanosoma cruzi (Y strain) epimastigote forms at compound concentration of 10 mg/mL after incubation for 98 hr. Set-up: inhibition: dose or concentration left out as unconfirmed.
Test [3] has as its system Trypanosoma cruzi. Put plainly: Percent of growth inhibition of Trypanosoma cruzi (Y strain) epimastigote forms at compound concentration of 100 mg/mL after incubation for 24 hr. Also on record: inhibition: dose or concentration left out as unconfirmed.
For test [4], the system named is Trypanosoma cruzi. The test is described as follows: Percent of growth inhibition of Trypanosoma cruzi (Y strain) epimastigote forms at compound concentration of 1 mg/mL after incubation for 48 hr. Set-up: inhibition: dose or concentration left out as unconfirmed.
Test [5] relates to Trypanosoma cruzi. The test is described as follows: Percent of growth inhibition of Trypanosoma cruzi (Y strain) epimastigote forms at compound concentration of 10 mg/mL after incubation for 24 hr. Set-up: inhibition: dose or concentration left out as unconfirmed.
Test [6] has as its system Trypanosoma cruzi. The test is described as follows: Percent of growth inhibition of Trypanosoma cruzi (Y strain) epimastigote forms at compound concentration of 1 mg/mL after incubation for 24 hr. Put shortly:
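Y-strain epimastigotes were grown at 28 °C in LIT medium with 10% heat-inactivated (56°, 30 min) fetal calf serum. Log-phase parasites, started at 2 × 10⁶/mL, were exposed to compound in DMSO (1% final). Growth and viability were read every 24 h by inverted microscopy, absorbance at 580 nm and Neubauer counts, in triplicate. Growth inhibition % is the mean of three experiments.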

Test [7] has as its system Trypanosoma cruzi. The test is described as follows: Percent of growth inhibition of Trypanosoma cruzi (Y strain) epimastigote forms at compound concentration of 1 mg/mL after incubation for 72 hr. Set-up: inhibition: dose or concentration left out as unconfirmed.
In test [8] the test system is Trypanosoma cruzi. Put plainly: Percent of growth inhibition of Trypanosoma cruzi (Y strain) epimastigote forms at compound concentration of 10 mg/mL after incubation for 48 hr. Set-up: inhibition: dose or concentration left out as unconfirmed.

Usually inhibition stands for the share of the control response that was lost under treatment.

On to `O=C(/C=C/c1cccs1)NCc1ccccc1`, for which the inhibition in test [1] was 19.6%; in test [2], 13.2%; in test [3], 39.1%; in test [4], 15%; in test [5] it was 17.4%; in test [7], 10.7%. In test [8], the inhibition worked out at 22.5%. Moreover, the inhibition at 1000 µg/mL in test [6] was 17.4%.
As to `O=C(/C=C/c1ccc([N+](=O)[O-])o1)Nc1nc2c(Cl)cccc2s1`, the inhibition in test [1] was determined as 50%; in test [2], 50%; in test [3], 100%; in test [4], 22.5%; in test [5], 21.7%; in test [7] it was 23.2%. Moreover, the inhibition in test [8] was determined as 42.5%. Moreover, the inhibition at 1000 µg/mL in test [6] was 26.1%.
In the case of `O=C(/C=C/c1ccc([N+](=O)[O-])o1)NCc1ccccc1`, the inhibition is 100% in test [1]; 100% in test [2]; 100% in test [3]; 65% in test [4]; 100% in test [5]; 71.4% in test [7]. In test [8], this molecule came in with an inhibition of 100%. Moreover, 1000 µg/mL produced 47.8% inhibition in test [6].
As for `CC(C)CNC(=O)/C=C/c1ccc([N+](=O)[O-])o1`, the inhibition in test [1] turned out to be 100%; in test [2] it was 100%; in test [3], 100%; in test [4] it was 65%; in test [5], 100%; in test [7], 69.6%. For the same molecule, the inhibition in test [8] was 100%. The same molecule gave an inhibition at 1000 µg/mL in test [6] of 47.8%.
`O=C(/C=C/c1ccc([N+](=O)[O-])o1)NCc1ccc2c(c1)OCO2`: the inhibition was found to be 100% in test [1]; 100% in test [2]; 100% in test [3]; 67.5% in test [4]; 100% in test [5]; 71.4% in test [7]. In addition, the inhibition in test [8] is 100%. The molecule also yielded an inhibition at 1000 µg/mL in test [6] of 52.2%.
As for `O=C(/C=C/c1ccc([N+](=O)[O-])o1)NCc1ccc(Cl)cc1`, the inhibition worked out at 100% in test [1]; 100% in test [3]; 60% in test [4]; 100% in test [5]; 67.8% in test [7]; 100% in test [8]. Further, at 1000 µg/mL the inhibition in test [6] was 39.1%.
Regarding `O=C(/C=C/c1ccc([N+](=O)[O-])s1)NCc1ccccc1`, the inhibition in test [1] came to 53.6%; in test [2], 55.9%; in test [3], 100%; in test [5], 30.4%; in test [7], 25%; in test [8], 47.5%. The same molecule registered an inhibition at 1000 µg/mL in test [6] of 26.1%.
On to `O=C(/C=C/c1ccco1)NCc1ccccc1`, for which the inhibition in test [1] turned out to be 28.6%; in test [2], 19.1%; in test [3], 39.1%; in test [4] it was 5%; in test [5], 21.7%; in test [7], 5.36%. The inhibition in test [8] stood at 32.5%. In addition, the inhibition at 1000 µg/mL in test [6] was found to be 8.7%.
For the molecule `C[S+](C)[O-]` [DIMETHYL SULFOXIDE], the inhibition in test [1], in test [2], in test [3], in test [4], in test [5] and in test [7] was 0% in each case. In test [8], the inhibition worked out at 0%. Moreover, testing at 1000 µg/mL in test [6] gave an inhibition of 0%.
`CC1CS(=O)(=O)CCN1/N=C/c1ccc([N+](=O)[O-])o1` (stereo not drawn) [NIFURTIMOX]: the inhibition at 10000 µg/mL in test [1], in test [2], in test [5] and in test [8] was 100% each time. Also, the inhibition at 100000 µg/mL in test [3] was 100%. Moreover, the values for the inhibition at 1000 µg/mL in test [4], in test [6] and in test [7] were 20%, 17.4% and 19.6%, respectively.
